Values after ≈ are worked out from the molar mass of the structure shown.
Tests used:
[1] = test system: Staphylococcus epidermidis; test: Antibacterial activity against methicillin-resistant Staphylococcus epidermidis 09-4 after 18 to 24 hrs by NCCLS M100-S11 two fold serial dilution method; assay type: functional
In short: (§1)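 Two-fold serial dilution in agar medium. MIC read as the lowest concentration giving complete inhibition of bacterial growth after incubation at 35 °C for 18–24 h.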

Staphylococcus aureus [2] = test: Antibacterial activity against Staphylococcus aureus ATCC 25923 after 18 to 24 hrs by NCCLS M100-S11 two fold serial dilution method; assay type: functional; conditions: ATCC25923
Pseudomonas aeruginosa [3] = test: Antibacterial activity against Pseudomonas aeruginosa 09-33 after 18 to 24 hrs by NCCLS M100-S11 two fold serial dilution method; assay type: functional
Klebsiella pneumoniae [4] = test: Antibacterial activity against Klebsiella pneumoniae 09-22 after 18 to 24 hrs by NCCLS M100-S11 two fold serial dilution method; assay type: functional
Enterococcus faecium [5] = test: Antibacterial activity against Enterococcus faecium 08-7 after 18 to 24 hrs by NCCLS M100-S11 two fold serial dilution method; assay type: functional
Pseudomonas aeruginosa [6] = test: Antibacterial activity against Pseudomonas aeruginosa ATCC 27853 after 18 to 24 hrs by NCCLS M100-S11 two fold serial dilution method; assay type: functional
Staphylococcus aureus [7] = test: Antibacterial activity against methicillin-resistant Staphylococcus aureus 08-1 after 18 to 24 hrs by NCCLS M100-S11 two fold serial dilution method; assay type: functional; in short: as §1
Escherichia coli [8] = test: Antibacterial activity against Escherichia coli 08-22 after 18 to 24 hrs by NCCLS M100-S11 two fold serial dilution method; assay type: functional
Klebsiella pneumoniae [9] = test: Antibacterial activity against Klebsiella pneumoniae 09-23 after 18 to 24 hrs by NCCLS M100-S11 two fold serial dilution method; assay type: functional
[10] = test system: Staphylococcus epidermidis; test: Antibacterial activity against methicillin-sensitive Staphylococcus epidermidis 09-6 after 18 to 24 hrs by NCCLS M100-S11 two fold serial dilution method; assay type: functional; in short: as §1
Enterococcus faecalis [11] = test: Antibacterial activity against Enterococcus faecalis 08-12 after 18 to 24 hrs by NCCLS M100-S11 two fold serial dilution method; assay type: functional
Escherichia coli [12] = test: Antibacterial activity against Escherichia coli 08-21 after 18 to 24 hrs by NCCLS M100-S11 two fold serial dilution method; assay type: functional
Enterococcus faecalis [13] = test: Antibacterial activity against Enterococcus faecalis 08-10 after 18 to 24 hrs by NCCLS M100-S11 two fold serial dilution method; assay type: functional
Streptococcus pneumoniae [14] = test: Antibacterial activity against Streptococcus pneumoniae 08-2 after 18 to 24 hrs by NCCLS M100-S11 two fold serial dilution method; assay type: functional
Pseudomonas aeruginosa [15] = test: Antibacterial activity against Pseudomonas aeruginosa 09-32 after 18 to 24 hrs by NCCLS M100-S11 two fold serial dilution method; assay type: functional
Streptococcus pneumoniae [16] = test: Antibacterial activity against Streptococcus pneumoniae 08-4 after 18 to 24 hrs by NCCLS M100-S11 two fold serial dilution method; assay type: functional
Escherichia coli [17] = test: Antibacterial activity against Escherichia coli ATCC 25922 after 18 to 24 hrs by NCCLS M100-S11 two fold serial dilution method; assay type: functional; conditions: ATCC25922
Pseudomonas aeruginosa [18] = test: Antibacterial activity against Pseudomonas aeruginosa 09-34 after 18 to 24 hrs by NCCLS M100-S11 two fold serial dilution method; assay type: functional
[19] = Cytotoxicity against african green monkey Vero cells after 72 hrs by MTT assay; assay type: cell-based; conditions: chlorocebus sabaeus
In short: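 Vero cells were kept in Minimum Essential Medium with Earle's salts plus 10% fetal bovine serum at 37 °C under 5% CO₂. Cells were seeded at 1 × 10⁴ per well and allowed to recover 24 h. Medium was then replaced with assay medium containing compound or no drug, and cells were exposed for 72 h. CC₅₀ is the 50% cellular cytotoxic concentration.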

Staphylococcus aureus [20] = test: Antibacterial activity against methicillin-sensitive Staphylococcus aureus 08-1 after 18 to 24 hrs by NCCLS M100-S11 two fold serial dilution method; assay type: functional
[21] = test system: Staphylococcus epidermidis; test: Antibacterial activity against methicillin-sensitive Staphylococcus epidermidis 09-3 after 18 to 24 hrs by NCCLS M100-S11 two fold serial dilution method; assay type: functional; in short: as §1
Enterococcus faecium [22] = test: Antibacterial activity against Enterococcus faecium 08-2 after 18 to 24 hrs by NCCLS M100-S11 two fold serial dilution method; assay type: functional

Structure (SMILES)	MIC [1] [µg/mL]	MIC (Staphylococcus aureus [2]) [µg/mL]	MIC (Pseudomonas aeruginosa [3]) [µg/mL]	MIC (Klebsiella pneumoniae [4]) [µg/mL]	MIC (Enterococcus faecium [5]) [µg/mL]	MIC (Pseudomonas aeruginosa [6]) [µg/mL]	MIC (Staphylococcus aureus [7]) [µg/mL]	MIC (Escherichia coli [8]) [µg/mL]	MIC (Klebsiella pneumoniae [9]) [µg/mL]	MIC [10] [µg/mL]	MIC (Enterococcus faecalis [11]) [µg/mL]	MIC (Escherichia coli [12]) [µg/mL]	MIC (Enterococcus faecalis [13]) [µg/mL]	MIC (Streptococcus pneumoniae [14]) [µg/mL]	MIC (Pseudomonas aeruginosa [15]) [µg/mL]	MIC (Streptococcus pneumoniae [16]) [µg/mL]	MIC (Escherichia coli [17]) [µg/mL]	MIC (Pseudomonas aeruginosa [18]) [µg/mL]	CC50 at 72 h [19] [µg/mL]	MIC (Staphylococcus aureus [20]) [µg/mL]	also measured
COc1c(N2CCN(CC#N)C(C)C2)c(F)cc2c(=O)c(C(=O)O)cn(C3CC3)c12 (stereo not given)	0.25 (≈ 0.603 µM)	1 (≈ 2.41 µM)	32 (≈ 77.2 µM)	2 (≈ 4.83 µM)	8 (≈ 19.3 µM)	2 (≈ 4.83 µM)	1 (≈ 2.41 µM)	8 (≈ 19.3 µM)	2 (≈ 4.83 µM)	0.25 (≈ 0.603 µM)	8 (≈ 19.3 µM)	8 (≈ 19.3 µM)	8 (≈ 19.3 µM)	8 (≈ 19.3 µM)	0.25 (≈ 0.603 µM)	1 (≈ 2.41 µM)	4 (≈ 9.65 µM)	2 (≈ 4.83 µM)	354 (≈ 853 µM)	1 (≈ 2.41 µM)	MIC [21]: 0.25 µg/mL (≈ 0.603 µM); MIC (Enterococcus faecium [22]): 8 µg/mL (≈ 19.3 µM)
COc1c(N2CCN(CCC#N)C(C)C2)c(F)cc2c(=O)c(C(=O)O)cn(C3CC3)c12 (stereo not given)	2 (≈ 4.67 µM)	2 (≈ 4.67 µM)	128 (≈ 299 µM)	32 (≈ 74.7 µM)	32 (≈ 74.7 µM)	8 (≈ 18.7 µM)	4 (≈ 9.34 µM)	64 (≈ 149 µM)	32 (≈ 74.7 µM)	2 (≈ 4.67 µM)	32 (≈ 74.7 µM)	32 (≈ 74.7 µM)	64 (≈ 149 µM)	32 (≈ 74.7 µM)	4 (≈ 9.34 µM)	4 (≈ 9.34 µM)	16 (≈ 37.3 µM)	16 (≈ 37.3 µM)	500 (≈ 1170 µM)	4 (≈ 9.34 µM)	MIC [21]: 0.25 µg/mL (≈ 0.583 µM); MIC (Enterococcus faecium [22]): 32 µg/mL (≈ 74.7 µM)
COC(=O)CN1CCN(c2c(F)cc3c(=O)c(C(=O)O)cn(C4CC4)c3c2OC)CC1C (stereo not given)	32 (≈ 71.5 µM)	8 (≈ 17.9 µM)	128 (≈ 286 µM)	128 (≈ 286 µM)	> 128	128 (≈ 286 µM)	128 (≈ 286 µM)	> 128	> 128	32 (≈ 71.5 µM)	> 128	> 128	> 128	> 128	128 (≈ 286 µM)	> 128	128 (≈ 286 µM)	> 128	500 (≈ 1120 µM)	32 (≈ 71.5 µM)	MIC [21]: 32 µg/mL (≈ 71.5 µM); MIC (Enterococcus faecium [22]): > 128 µg/mL
COC(=O)CCN1CCN(c2c(F)cc3c(=O)c(C(=O)O)cn(C4CC4)c3c2OC)CC1C (stereo not given)	> 128	8 (≈ 17.3 µM)	> 128	> 128	> 128	> 128	4 (≈ 8.67 µM)	> 128	> 128	> 128	> 128	> 128	> 128	> 128	> 128	> 128	> 128	> 128	> 1000	4 (≈ 8.67 µM)	MIC [21]: > 128 µg/mL; MIC (Enterococcus faecium [22]): > 128 µg/mL
CCOC(=O)CN1CCN(c2c(F)cc3c(=O)c(C(=O)O)cn(C4CC4)c3c2OC)CC1C (stereo not given)	4 (≈ 8.67 µM)	4 (≈ 8.67 µM)	> 128	> 128	> 128	128 (≈ 277 µM)	> 128	> 128	> 128	4 (≈ 8.67 µM)	> 128	> 128	> 128	> 128	> 128	4 (≈ 8.67 µM)	128 (≈ 277 µM)	> 128	1000 (≈ 2170 µM)	4 (≈ 8.67 µM)	MIC [21]: 4 µg/mL (≈ 8.67 µM); MIC (Enterococcus faecium [22]): > 128 µg/mL
